Source: ChEMBL document CHEMBL1135676, “Comparative molecular field analysis of substrates for an aryl sulfotransferase based on catalytic mechanism and protein homology modeling” (J Med Chem, 2002)

How the values were obtained:
not read [1] = substrate: Oc1ccc2ccccc2c1; assay: not read
not read [2] = substrate: Oc1ccccc1; assay: not read
[3] = target: Aryl sulfotransferase IV (Rattus norvegicus); assay: (§1) Apparent Michaelis constant (Km) against Arylsulfotransferase (AST IV)
In short: (§2)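 Recombinant rat hepatic AST IV, expressed in E. coli and purified. Each reaction held 1.0 μg enzyme, 0.2 mM PAPS, 8.3 mM 2-mercaptoethanol, varying substrate and 0.25 M potassium phosphate at pH 7.0. Mixtures were preincubated 2 min at 37 °C, started with enzyme, run 10 min at 37 °C and stopped with methanol. Substrate-dependent PAP formation was read by HPLC and corrected with substrate-free controls. kcat is in min⁻¹ and apparent Km in M.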

[4] = substrate: CC(=O)Nc1ccc(O)cc1; assay: as §1
In short: as §2

[5] = substrate: CC(C)[C@H](O)c1ccccc1; assay: as §1
In short: as §2

[6] = substrate: CCCCCCCCCc1ccc(O)cc1; assay: as §1
In short: as §2

[7] = substrate: CCCCCCCc1ccc(CO)cc1; assay: as §1
In short: as §2

[8] = substrate: CCCCCCCc1ccc(O)cc1; assay: as §1
In short: as §2

[9] = substrate: CCCCCC[C@H](O)c1ccccc1; assay: as §1
In short: as §2

[10] = substrate: CCCCCCc1ccc(CO)cc1; assay: as §1
In short: as §2

[11] = substrate: CCCCC[C@H](O)c1ccccc1; assay: as §1
In short: as §2

[12] = substrate: CCCCCc1ccc(CO)cc1; assay: as §1
In short: as §2

[13] = substrate: CCCCCc1ccc(O)cc1; assay: as §1
In short: as §2

[14] = substrate: CCCC[C@H](O)c1ccccc1; assay: as §1
In short: as §2

[15] = substrate: CCCCc1ccc(CO)cc1; assay: as §1
In short: as §2

[16] = substrate: CCCCc1ccc(O)cc1; assay: as §1
In short: as §2

[17] = substrate: CCCN(O)c1ccccc1; assay: as §1
In short: as §2

[18] = substrate: CCC[C@H](O)c1ccccc1; assay: as §1
In short: as §2

[19] = substrate: CCCc1ccc(CO)cc1; assay: as §1
In short: as §2

[20] = substrate: CCCc1ccc(O)cc1; assay: as §1
In short: as §2

[21] = substrate: CCN(O)c1ccccc1; assay: as §1
In short: as §2

[22] = substrate: CC[C@H](O)c1ccccc1; assay: as §1
In short: as §2

[23] = substrate: CCc1ccc(O)cc1; assay: as §1
In short: as §2

[24] = substrate: CN(O)c1ccccc1; assay: as §1
In short: as §2

[25] = substrate: CN[C@@H](C)C(O)c1ccccc1; assay: as §1
In short: as §2

[26] = substrate: CN[C@H](C)[C@H](O)c1ccccc1; assay: as §1
In short: as §2

[27] = substrate: COC(=O)[C@@H](N)Cc1ccc(O)cc1; assay: as §1
In short: as §2

[28] = substrate: C[C@@H](O)c1ccccc1; assay: as §1
In short: as §2

[29] = substrate: C[C@H](O)c1ccccc1; assay: as §1
In short: as §2

[30] = substrate: Cc1ccc(CO)cc1; assay: as §1
In short: as §2

[31] = substrate: Cc1ccc(O)cc1; assay: as §1
In short: as §2

[32] = substrate: O=C(CBr)Nc1ccc(O)cc1; assay: as §1
In short: as §2

[33] = substrate: O=[N+]([O-])c1ccc(CO)cc1; assay: as §1
In short: as §2

[34] = substrate: O=[N+]([O-])c1ccc(O)c(Cl)c1; assay: as §1
In short: as §2

[35] = substrate: OC1CCCc2ccccc21; assay: as §1
In short: as §2

[36] = substrate: OCc1c[nH]c2ccccc12; assay: as §1
In short: as §2

[37] = substrate: OCc1ccc2ccccc2c1; assay: as §1
In short: as §2

[38] = substrate: OCc1cccc2ccccc12; assay: as §1
In short: as §2

[39] = substrate: OCc1ccccc1; assay: as §1
In short: as §2

[40] = substrate: OCc1ccoc1; assay: as §1
In short: as §2

[41] = substrate: ONc1ccc(Cl)cc1; assay: as §1
In short: as §2

[42] = substrate: ONc1ccccc1; assay: as §1
In short: as §2

[43] = substrate: Oc1ccc(-c2ccccc2)cc1; assay: as §1
In short: as §2

[44] = substrate: [H][C@]12CC3(c4ccc(O)cc4)C[C@]([H])(C1)C[C@@]([H])(C3)C2; assay: as §1
In short: as §2

B1: Sulfotransferase 1A1 (Rattus norvegicus) (protein)
chain: MEFSRPPLVHVKGIPLIKYFAETIGPLQNFTAWPDDLLISTYPKSGTTWMSEILDMIYQGGKLEKCGRAPIYARVPFLEFKCPGVPSGLETLEETPAPRLLKTHLPLSLLPQSLLDQKVKVIYIARNAKDVVVSYYNFYNMAKLHPDPGTWDSFLENFMDGEVSYGSWYQHVKEWWELRHTHPVLYLFYEDIKENPKREIKKILEFLGRSLPEETVDSIVHHTSFKKMKENCMTNYTTIPTEIMDHNVSPFMRKGTTGDWKNTFTVAQNERFDAHYAKTMTDCDFKFRCEL
B1 showed a Km (not read [1]) of 8 µM, a Vmax (not read [1]) of 1.13 µM/min and a Km (not read [2]) of 19 µM. For the same protein, the Vmax (not read [2]) was 0.35 µM/min, the Km [3] was 60 µM and the Vmax [3] was 0.182 µM/min. It also gave a Km [4] of 92 µM, a Vmax [4] of 0.181 µM/min and a Km [5] of 1360 µM. It also gave a Vmax [5] of 0.0061 µM/min, a Km [6] of 109 µM and a Vmax [6] of 0.091 µM/min. It also gave a Km [7] of 410 µM, a Vmax [7] of 0.133 µM/min and a Km [8] of 61 µM. It also gave a Vmax [8] of 0.132 µM/min, a Km [9] of 20 µM and a Vmax [9] of 0.0052 µM/min. It also gave a Km [10] of 30 µM, a Vmax [10] of 0.0967 µM/min and a Km [11] of 7 µM. It also gave a Vmax [11] of 0.0021 µM/min, a Km [12] of 20 µM and a Vmax [12] of 0.109 µM/min. It also gave a Km [13] of 9 µM, a Vmax [13] of 0.208 µM/min and a Km [14] of 10 µM. For the same protein, the Vmax [14] was 0.0305 µM/min, the Km [15] was 30 µM and the Vmax [15] was 0.13 µM/min. For the same protein, the Km [16] was 5 µM, the Vmax [16] was 0.296 µM/min and the Km [17] was 161 µM. For the same protein, the Vmax [17] was 0.0986 µM/min, the Km [18] was 360 µM and the Vmax [18] was 0.0085 µM/min. It also gave a Km [19] of 40 µM, a Vmax [19] of 0.178 µM/min and a Km [20] of 6 µM. It also gave a Vmax [20] of 0.427 µM/min, a Km [21] of 650 µM and a Vmax [21] of 0.273 µM/min. For the same protein, the Km [22] was 240 µM, the Vmax [22] was 0.0099 µM/min and the Km [23] was 10 µM. It also gave a Vmax [23] of 0.41 µM/min, a Km [24] of 119 µM and a Vmax [24] of 0.085 µM/min. For the same protein, the Km [25] was 6990 µM, the Vmax [25] was 0.0225 µM/min and the Km [26] was 11000 µM. It also gave a Vmax [26] of 0.0404 µM/min, a Km [27] of 4000 µM and a Vmax [27] of 0.35 µM/min. The Km [28] was 1730 µM, the Vmax [28] was 0.0206 µM/min and the Km [29] was 250 µM. It also gave a Vmax [29] of 0.0337 µM/min, a Km [30] of 600 µM and a Vmax [30] of 0.508 µM/min. It also gave a Km [31] of 10 µM, a Vmax [31] of 0.32 µM/min and a Km [32] of 22 µM. The Vmax [32] was 0.095 µM/min, the Km [33] was 199 µM and the Vmax [33] was 0.0206 µM/min. It also gave a Km [34] of 5 µM, a Vmax [34] of 0.028 µM/min and a Km [35] of 30 µM. For the same protein, the Vmax [35] was 0.0287 µM/min, the Km [36] was 29 µM and the Vmax [36] was 0.0332 µM/min. It also gave a Km [37] of 26 µM, a Vmax [37] of 0.0776 µM/min and a Km [38] of 30 µM. The Vmax [38] was 0.026 µM/min, the Km [39] was 50 µM and the Vmax [39] was 0.0305 µM/min. It also gave a Km [40] of 960 µM, a Vmax [40] of 0.0102 µM/min and a Km [41] of 26 µM. For the same protein, the Vmax [41] was 0.035 µM/min, the Km [42] was 230 µM and the Vmax [42] was 0.043 µM/min. The Km [43] was 91 µM, the Vmax [43] was 0.212 µM/min and the Km [44] was 1 µM. For the same protein, the Vmax [44] was 0.0472 µM/min.
